Results taken from ChEMBL document CHEMBL4004807 (J Med Chem, 2017).

Assays:
[1] = Drug degradation in simulated gastric fluid after 3 hrs
How it was run: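 Incubated in simulated gastric fluid at room temperature for 3 h; conversion to parent monitored.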

Plasma [2] = assay: Drug level in bile-duct cannulated rat plasma treated with 2-(((1r,4r)-4-(((4-chlorophenyl)(phenyl)carbamoyloxy)methyl)cyclohexyl)methoxy)acetic acid; format: ADME, cell-free
Plasma [3] = assay: Drug metabolism in po dosed rat plasma assessed as ralinepag formation; format: ADME, organism-based; settings: in vivo
[4] = Drug level in bile-duct cannulated rat bile treated with 2-(((1r,4r)-4-(((4-chlorophenyl)(phenyl)carbamoyloxy)methyl)cyclohexyl)methoxy)acetic acid; format: ADME; settings: in vivo

Drug metabolism (Plasma [2]): Metabolite_Detected
Drug metabolism (Plasma [3]): Metabolite_Detected
Drug metabolism [4]: Metabolite_Detected
Structure (SMILES): O=C(COC[C@H]1CC[C@H](COC(=O)N(c2ccccc2)c2ccc(Cl)cc2)CC1)NCCS(=O)(=O)O
Drug degradation [1]: Metabolite_Notdetected
